# Assay results from different studies.
# Protocols differ between the studies behind these lines.
# Target: Inhibitor of nuclear factor kappa-B kinase subunit epsilon (IKBKE, Homo sapiens, UniProt Q14164)
# One construct used (Q14164 1-716): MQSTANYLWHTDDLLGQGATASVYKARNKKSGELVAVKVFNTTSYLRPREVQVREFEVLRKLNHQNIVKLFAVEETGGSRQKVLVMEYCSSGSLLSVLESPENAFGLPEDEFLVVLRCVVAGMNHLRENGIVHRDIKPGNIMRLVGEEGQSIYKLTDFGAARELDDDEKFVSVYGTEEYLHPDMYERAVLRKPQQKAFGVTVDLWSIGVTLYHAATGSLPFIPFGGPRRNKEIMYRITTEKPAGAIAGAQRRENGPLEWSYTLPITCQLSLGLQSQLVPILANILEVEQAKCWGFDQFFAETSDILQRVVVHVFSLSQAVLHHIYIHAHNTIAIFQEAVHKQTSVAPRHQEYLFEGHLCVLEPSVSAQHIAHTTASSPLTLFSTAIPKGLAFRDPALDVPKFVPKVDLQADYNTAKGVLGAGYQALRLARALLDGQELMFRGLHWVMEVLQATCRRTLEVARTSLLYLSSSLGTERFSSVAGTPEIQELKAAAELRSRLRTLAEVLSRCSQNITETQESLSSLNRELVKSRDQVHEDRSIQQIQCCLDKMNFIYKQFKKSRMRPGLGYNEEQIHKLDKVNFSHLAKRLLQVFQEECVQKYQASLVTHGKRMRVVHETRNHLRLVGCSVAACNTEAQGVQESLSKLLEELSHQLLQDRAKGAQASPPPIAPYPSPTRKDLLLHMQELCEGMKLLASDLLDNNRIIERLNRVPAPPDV
SMILES,assay,conditions,remaining binding [%]
Cc1cnc(Nc2ccc(C(=O)N3CCC(N4CCCC4)CC3)cc2)nc1-c1cc2ccccc2s1,"binding, competition with immobilised ligand",1 µM,18
CCS(=O)(=O)c1cc2cc(C[C@@](O)(CC(C)(C)c3ccc(F)cc3C(N)=O)C(F)(F)F)[nH]c2cn1,"cell-free assay, competition with immobilised ligand",1 µM,83
N[C@H]1CCN(c2nccc(-c3cnn4ncccc34)n2)C1,binding,1 µM,91
O=C(NCCCN1CCOCC1)c1ccc(Nc2nccc(-c3cc4ccccc4s3)n2)cc1,"binding, competition with immobilised ligand",1 µM,96
Cc1cnn2ncc(-c3ccnc(N(C)C)n3)c2c1,binding,1 µM,96
CCCOc1ccc([C@@H]2[C@@H](C(=O)O)[C@H](c3ccc4c(c3)OCO4)CN2CC(=O)Nc2c(CC)cccc2CC)cc1,"cell-free assay, competition with immobilised ligand",1 µM,85
F[C@@H]1CCN(c2nccc(-c3cnn4ncccc34)n2)C1,binding,1 µM,100
O=C(Nc1c[nH]nc1C(=O)NC1CCNCC1)c1cc(F)cc(F)c1,"binding, competition with immobilised ligand",1 µM,100
C[C@@H](c1ccc(-n2cnc3c(N)ncnc32)cc1)N1CCc2nn(C)c(Cc3ccccc3)c2C1=O,"binding, competition with immobilised ligand",0.1 µM,73
c1cncc(-c2cccc(Nc3nccc(NC4CCCCC4)n3)c2)c1,"binding, competition with immobilised ligand",10 µM,41
CN(C)CC#Cc1ccc(OCCCc2sc(N3CCc4cccc(C(=O)Nc5nc6ccccc6s5)c4C3)nc2C(=O)O)c(F)c1,"cell-free assay, competition with immobilised ligand",1 µM,100
COc1cnc(Nc2cccc(S(N)(=O)=O)c2)nc1N1CCN(c2ccccc2)CC1,"binding, competition with immobilised ligand",1 µM,57
CCc1ccccc1C(=O)Nc1n[nH]c2c(C)c(F)c(C3C(C#N)=C(C)N(C)C(C)=C3C#N)cc12,"cell-free assay, competition with immobilised ligand",1 µM,68
O=C(c1ccc(Nc2ncc(Cl)c(-c3ccc(Cl)s3)n2)cc1)N1CCC(N2CCCC2)CC1,"binding, competition with immobilised ligand",1 µM,7.7
O=C(NCc1ncc(C(F)(F)F)cc1Cl)c1ccc2c(c1)C1(CCS(=O)(=O)CC1)[C@H](C1CC1)N2S(=O)(=O)c1ccc(F)cc1,"cell-free assay, competition with immobilised ligand",1 µM,77
CC1CCCN1c1nccc(-c2cnn3ncccc23)n1 (stereo not drawn),binding,1 µM,100
COc1cnc(Nc2cccc(S(N)(=O)=O)c2)nc1N1CCN(c2ccccc2)C(=O)C1,"binding, competition with immobilised ligand",1 µM,50
CN(C)c1ncc(F)c(-c2cnn3ncccc23)n1,binding,1 µM,99
C=CC(=O)N1CCC(C(=O)NCC(=O)N2CCN(c3nc(-c4cnc(N)nc4C(F)F)nc(N4CCOCC4)n3)CC2)CC1,"binding, competition with immobilised ligand",1 µM,71
Cc1cc(C)c(-n2ccn3nc(-c4cccnc4)cc23)cc1NC(=O)c1cc(C#N)cc(S(F)(F)(F)(F)F)c1,"cell-free assay, competition with immobilised ligand",0.1 µM,59.9
C[C@H]1CCN(c2nccc(-c3cnn4ncccc34)n2)C1,binding,1 µM,79
